Sampled rows, rich in hits. Any-hit rate of the full collection: about 1.3%.
G6PDH CS = L. mesenteroides G6PDH inhibitors, counter-screen for G6PDH-coupled screening assays, biochemical, Leuconostoc mesenteroides enzyme; Purified L. mesenteroides G6PDH, diaphorase/resazurin coupled fluorescence, 45 min; inhibition, % at 5 µM; 200,000 tested, 0.12% active; AID 1020, 2008; in the data active = inhibition above about 50%
Diaph inh CS = diaphorase inhibitors and chemical oxidizers, primary screen, counter-screen for diaphorase-coupled primary assays, biochemical, uHTS, resorufin fluorescence; AID 1217, 2008; 190,000 tested, 0.69% active; diaphorase resazurin-to-resorufin fluorescence, NADH, 16 min; bacterial (C. kluyveri) enzyme, not human; inhibition, % at 20 µM;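 active = primary screen inhibition at 20 µM above a set limit, cut at about 50% in these data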;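 also: plate controls were DMSO with full reaction for no effect and wells lacking NADH for full effect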
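System: Diaphorase enzyme from Clostridium kluyveri | Amount: Enzyme working solution with 0.14 U/mL diaphorase | Benchmarks: No-NADH positive control and DMSO neutral control | Signal: Fluorescence of resorufin formed from resazurin, Ex 544/Em 590 nm | Schedule: 16-min room-temperature incubation before reading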
HKDC1 inhibitor = HKDC1 hexokinase inhibitors, primary screen, biochemical, fluorescence, uHTS | AID 493160, 2011 | 340,000 tested, 0.16% active | recombinant HKDC1, G6PDH/diaphorase resazurin coupled fluorescence | Q2TB90 | inhibition, % at 20 µM;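 active = inhibition above about 35% when tested at 20 µM, limit read from the data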;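 also: plate controls were DMSO wells with enzyme for no effect and DMSO wells lacking enzyme for full effect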
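Assay system: recombinant HKDC1 hexokinase; detection: coupled resazurin fluorescence, excitation 525 nm, emission 613 nm; benchmarks: DMSO-plus-enzyme-mix negative control, buffer-substituted positive control; compound dosing: single 20 µM dose; schedule: 90 min at room temperature in dark; also added: glucose plus 1 mM ATP as hexokinase substrates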
Diaph act CS = compounds boosting diaphorase resazurin reduction – biochemical, uHTS, resorufin fluorescence, counter-screen for diaphorase-coupled primary assays, primary screen; Diaphorase/resazurin coupled assay, 16 min; hits give high values; 1 = vehicle wells, 0 = NADH-free wells; activation factor at 20 µM; 190,000 tested, 0.005% active;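 active = diaphorase activity raised at least twofold by the compound at 20 µM; inactive = activation factor below 2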
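Material: Clostridium kluyveri diaphorase, purified enzyme; Quantity: enzyme 0.07 U/mL final; Medium: HEPES pH 7.4 buffer with MgCl2 and Tween 20; Dosing: single compound dose of 20 µM, 1% DMSO final; Schedule: 16 min reaction at room temperature; Measured by: red resorufin fluorescence at 544/590 nm excitation/emission.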
PfG6PD inh = PfG6PD enzyme inhibitors, primary screen, biochemical, fluorescence intensity, uHTS. inhibition, % at 20 µM. PfGluPho enzyme, NADPH resazurin-diaphorase fluorescence. glucose-6-phosphate dehydrogenase-6-phosphogluconolactonase (Plasmodium falciparum 3D7). AID 504690, 2011. 350,000 tested, 0.78% active;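 active = inhibition reaching at least a set limit at 20 µM in the primary screen, cut at about 59% in these data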;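 also: 0% = DMSO wells with substrate and 100% = DMSO wells lacking glucose-6-phosphate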
The depositor's hits bear a star; · = no result shown.

SMILES	G6PDH CS	Diaph inh CS	HKDC1 inhibitor	Diaph act CS	PfG6PD inh
N#CC(C#N)=C1C=CC=CN1/C(=C\c1ccco1)C(=O)c1ccc(Br)cc1	7	12	20	0.9	59*
COc1ccc(CCNc2ncnc3c2nnn3Cc2ccccc2)cc1OC	·	·	-4	·	2
CCc1nc(SCc2ccc(Br)cc2)n[nH]1	·	·	-3	·	51
CCN(CC)S(=O)(=O)c1cccc(-c2n[nH]c(=S)n2/N=C/c2ccc(OC(F)F)cc2)c1	-24	53*	-3	0.5	0
Cc1cccnc1Nc1nc(-c2ccccn2)cs1	53*	16	-3	0.8	11
Cc1ccc(NC(=O)CN2C(=O)S/C(=C/c3ccc(-c4cccc(C(=O)O)c4)o3)C2=O)cc1	9	57*	29	0.4	-13
CCCN(CC(=O)Nc1ccccc1C)C(=O)/C=C/c1ccc(OC)c(OC)c1	·	·	·	·	-12
COc1cc(C2C(C(C)=O)=C(O)C(=O)N2Cc2ccccc2)ccc1O (stereo not drawn)	·	·	1	·	-43
O=C(N/N=C\C=C\c1ccc([N+](=O)[O-])o1)c1cccs1	·	·	9	·	32
Cc1ccc(-c2nnc(SCC(=O)N/N=C/c3ccc(C(=O)O)cc3)n2C2CCCCC2)cc1	·	·	2	·	-28
CCC1(C)Cc2sc3c(=O)[nH]c(=S)[nH]c3c2CO1 (stereo not drawn)	9	84*	1	0.2	-10
Cc1ccc(O)c(C=Nc2ccc3[nH]ncc3c2)c1	34	61*	2	0.4	37
Cc1cc2c(N=O)c(NO)ccc2[nH]1	48	22	-3	0.8	70*
O=C1NC(=O)C(Cc2ccc(O)cc2)N1 (stereo not drawn)	·	·	-4	·	-2
CC(C)Cc1nc2sc3c(NCc4ccco4)ncnc3c2c2c1COC(C)(C)C2	-12	31	-2	0.7	1
CC(NS(=O)(=O)c1ccc2c(c1)CC(C)N2C(=O)C1CC1)c1ccccc1 (stereo not drawn)	·	·	-4	·	-17
Cc1cc(-c2ccc(S(=O)(=O)N3CCN(c4cccc(C)c4C)CC3)s2)on1	·	·	-8	·	35
Cc1ccc2c(c1)N(CC(=O)N1CCCC1)C(=O)c1cccnc1O2	·	·	-5	·	-2
Cc1ccc(S(=O)(=O)c2ccc(Cl)cc2)cc1S(=O)(=O)N(C)CC(=O)O	5	9	2	0.9	-19
COc1ccc(S(=O)(=O)NC(C)c2ccc3c(c2)OCCO3)cc1 (stereo not drawn)	·	·	·	·	2
CC(=O)c1c(N2CCN(c3cccc(Cl)c3)CC2)nc(=S)n(-c2ccccc2)c1C	-4	61*	1	0.4	22
CN(Cc1nc(Cc2ccccc2F)no1)Cc1cccc2ncccc12	51*	13	5	0.9	3
CC(=O)N1CCN(C2=Nc3cccc4cccc2c34)CC1	56*	34	8	0.7	26
COc1ccc(CCNC(=O)CC2Nc3ccccc3NC2=O)cc1OC (stereo not drawn)	10	52*	12	0.5	5
O=C(CCS(=O)(=O)c1ccccc1)Nc1nc(-c2cccs2)cs1	50*	4	6	1	17
SMILES	G6PDH CS	Diaph inh CS	HKDC1 inhibitor	Diaph act CS	PfG6PD inh
CC(=O)n1cc([C@H]2C=C(C(=O)NCc3ccccc3)O[C@@H](OCc3ccc(CO)cc3)C2)c2ccccc21	17	44	4	0.6	27
CCN(CC)c1ccc2c(c1)CCCN2	35	59*	·	0.4	·
CSC1=NSC2=NC(=O)/C(=C\c3coc4ccccc4c3=O)C(=N)N12	9	28	5	0.7	-24
Cc1cc2nc3ccc(=[N+](C)C)cc-3sc2cc1N	·	·	47*	·	102*
CCN(CC)CCOC(=O)/C=C/c1ccccc1	·	·	-8	·	-5
CC(=O)c1ccc(C(=O)N2CCc3c([nH]c4ccccc34)C2c2ccccn2)s1 (stereo not drawn)	4	-1	-4	1	-2
COc1cc2nc(=S)n3[nH]c(CCn4nc(C)cc4C)nc3c2cc1OC	17	92*	19	0.1	53
Oc1ccc(N=Cc2ccc(OCc3ccccc3)cc2)cc1	39	53*	0	0.5	87*
CCCC(=O)OCCNc1cc(SCc2ccco2)c2nonc2c1[N+](=O)[O-]	-6	71*	8	0.3	46
CN1C(=O)/C(=C\C=C2/CCCN2C)N(C)C1=S	6	52*	0	0.5	-19
Cc1ccc(Sc2c(C)[nH]n(C(C)(C)C)c2=O)cc1	11	15	-6	0.9	-3
C[C@@H](NC(=O)c1nc[nH]c1C(=O)N(C)Cc1ccccc1)c1ccccc1	·	·	2	·	3
O=C1c2cccc([N+](=O)[O-])c2C(=O)N1CCO	3	19	1	0.8	-2
O=c1c(O[C@@H]2O[C@H](CO)[C@@H](O)[C@H](O)[C@H]2O)c(-c2ccc(O)cc2)oc2cc(O)cc(O)c12	·	·	1	·	-6
C[C@H](CO)N1C[C@H](C)[C@@H](CN(C)C(=O)NC2CCCCC2)Oc2ccc(NC(=O)Nc3ccccc3)cc2C1=O	·	·	-4	·	-10
Cc1ccc(NC(=O)COc2coc(CN3CCN(c4ccccc4)CC3)cc2=O)cc1	·	·	-3	·	2
CCOc1ncccc1C(=O)NCC(c1ccccc1)N(C)C (stereo not drawn)	·	·	-6	·	0
O=C(CCN1CCN(c2ccccc2)CC1)N/N=C/c1ccc(O)c(O)c1O	33	64*	19	0.4	48
Cc1ccc(-c2ccc(/C=C/C(=O)c3ccccc3)o2)cc1	-7	19	-11	0.8	11
CCOc1cc(CNc2ccc3[nH]c(=O)[nH]c3c2)ccc1OCC(=O)NC(C)(C)C	-43	66*	2	0.3	41
CC1CCN(CCc2nc3cc(NC(=O)COc4ccc(Cl)cc4)ccc3n2C)CC1	·	·	-3	·	1
OC(CNCCN1CCNCC1)Cc1ccccc1 (stereo not drawn)	·	·	-8	·	16
COc1cc2c(cc1NC(=O)C(C)Sc1ccc(NC(C)=O)cc1)oc1ccccc12 (stereo not drawn)	-22	82*	1	0.2	15
O=C(O)c1cc(-c2ccc(/C=C3/SC(=S)N(Cc4ccccc4)C3=O)o2)ccc1Cl	17	52*	6	0.5	-6
O=C(O)c1cccc(NC2=C(Cl)C(=O)c3ccccc3C2=O)c1	52*	25	-17	0.8	-16

From PubChem BioAssay
